Measured values as given in ChEMBL document CHEMBL1142049, “1-(1-Naphthyl)piperazine as a novel template for 5-HT6 serotonin receptor ligands” (Bioorg Med Chem Lett, 2005).

Key:
[1] = molecular target: T1, 5-hydroxytryptamine receptor 6 (Homo sapiens, UniProt P50406); assay: Binding affinity against 5 Hydroxy tryptamine 6 receptor
Procedure, shortened: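 Human 5-HT6 cDNA transiently expressed in HEK-293 cells, switched to dialyzed-serum medium, harvested 75 h post-transfection, PBS-washed and frozen as pellets. Nonspecific binding defined with 10 µM clozapine. Ki values from triplicate determinations.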

[2] = molecular target: T1, 5-hydroxytryptamine receptor 6; assay: Binding affinity against 5-hydroxytryptamine 6 receptor
Procedure, shortened: (§1)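 Human 5-HT6 cDNA transiently expressed in HEK-293 cells, switched to dialyzed-serum medium, harvested 75 h post-transfection, PBS-washed and frozen as pellets. [3H]LSD (1 nM final) displaced by unlabeled ligand (1–10,000 nM), 90 min at room temperature in 50 mM Tris-Cl, 10 mM MgCl2, 0.1 mM EDTA, pH 7.40. Nonspecific binding defined with 10 µM clozapine. Ki values from triplicate determinations.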

[3] = molecular target: T1, 5-hydroxytryptamine receptor 6; assay: Binding affinity against 5-hydroxy tryptamine 6 receptor; procedure, shortened: as §1
[4] = molecular target: T1, 5-hydroxytryptamine receptor 6; assay: pA2 against 5-Hydroxytryptamine 6 receptor

T1 sequence (P50406 whole entry): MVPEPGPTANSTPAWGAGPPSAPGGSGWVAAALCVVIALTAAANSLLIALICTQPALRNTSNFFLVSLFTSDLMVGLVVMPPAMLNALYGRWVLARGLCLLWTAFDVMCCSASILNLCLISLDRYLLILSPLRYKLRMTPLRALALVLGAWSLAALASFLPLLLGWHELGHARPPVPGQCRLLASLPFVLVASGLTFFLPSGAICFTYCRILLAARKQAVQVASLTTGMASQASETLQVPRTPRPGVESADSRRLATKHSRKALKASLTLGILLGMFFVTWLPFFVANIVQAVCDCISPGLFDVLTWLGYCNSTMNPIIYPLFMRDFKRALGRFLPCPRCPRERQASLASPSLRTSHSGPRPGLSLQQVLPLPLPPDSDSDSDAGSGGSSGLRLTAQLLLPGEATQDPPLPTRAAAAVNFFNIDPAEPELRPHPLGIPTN

SMILES | Ki [1] | other results
COc1ccccc1N1CCNCC1 | 1.2 nM | 
O=C(c1ccccc1)c1ccc(N2CCNCC2)c2ccccc12 | 57 nM | 
CCc1cc(N2CCNCC2)c2ccccc2c1 | 21 nM | 
O=S(=O)(c1ccc(NO)cc1)c1cccc2ccccc12 | 63 nM | 
c1ccc2c(N3CCNCC3)cccc2c1 |  | Ki [2]: 100 nM; Ki [3]: 120 nM
c1ccc(Cc2ccc(N3CCNCC3)c3ccccc23)cc1 | 35 nM | 
O=S(=O)(c1ccccc1)c1ccc(N2CCNCC2)c2ccccc12 | 3.8 nM | pA2 [4]: 7.5
Nc1ccc(S(=O)(=O)c2cc(Br)nc(N3CCCC3)c2)cc1 | ~1 nM | 
Brc1ccc(N2CCNCC2)c2ccccc12 | 54 nM | 
c1ccc(-c2ccc(N3CCNCC3)c3ccccc23)cc1 | 190 nM | 
Nc1ccc(S(=O)(=O)c2cccc3ccccc23)cc1 | 34 nM | 
c1ccc(-c2cc(N3CCNCC3)c3ccccc3c2)cc1 | 9.3 nM | 
Nc1ccc(S(=O)(=O)c2ccc(N3CCNCC3)c3ccccc23)cc1 | 0.9 nM | 
Nc1ccc(S(=O)(=O)c2cc(Br)nc(N3CCNCC3)c2)cc1 | ~0.1 nM | 
